From ChEMBL document CHEMBL1275537, “In vitro activities of tigecycline and 10 other antimicrobials against nonpigmented rapidly growing mycobacteria” (2008)
Converted amounts (≈) assume the structure as drawn.

Columns and labels:
Assay type in all cases: functional
[1] = tested on: Mycolicibacterium fortuitum; test: Antibacterial activity against nonpigmented rapidly growing Mycobacterium fortuitum after 3 days by broth microdilution method; conditions: 72 h
Summary of the method: (§1)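 MIC by broth microdilution. Strains are collection strains and clinical isolates, grown on 5% sheep blood tryptic soy agar at 35°C for 4 days in room air. Inoculum is made straight from the blood agar plates in cation-supplemented Mueller-Hinton broth with 0.02% Tween 80. Doubling dilutions run 64 to 0.03 µg/ml. Plates are incubated at 30°C in room air and read at 3 days. E. coli ATCC 25922, S. aureus ATCC 29213 and E. faecalis ATCC 29212 serve as controls. MIC50 and MIC90 are given where ≥10 strains were tested, otherwise the range.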

[2] = tested on: Mycobacterium porcinum; test: Antibacterial activity against nonpigmented rapidly growing Mycobacterium porcinum after 3 days by broth microdilution method; conditions: Mycolicibacterium porcinum, 72 h; summary of the method: as §1
[3] = tested on: Mycolicibacterium smegmatis; test: Antibacterial activity against nonpigmented rapidly growing Mycobacterium smegmatis after 3 days by broth microdilution method; conditions: 72 h; summary of the method: as §1
[4] = tested on: Mycobacterium mucogenicum; test: Antibacterial activity against nonpigmented rapidly growing Mycobacterium mucogenicum after 3 days by broth microdilution method; conditions: Mycolicibacterium mucogenicum, 72 h; summary of the method: as §1
[5] = tested on: Mycobacteroides chelonae; test: Antibacterial activity against nonpigmented rapidly growing Mycobacterium chelonae after 3 days by broth microdilution method; conditions: 72 h; summary of the method: as §1
[6] = tested on: Mycobacterium septicum; test: Antibacterial activity against nonpigmented rapidly growing Mycobacterium septicum after 3 days by broth microdilution method; conditions: Mycolicibacterium septicum, 72 h; summary of the method: as §1
[7] = tested on: Mycobacterium wolinskyi; test: Antibacterial activity against nonpigmented rapidly growing Mycobacterium wolinskyi after 3 days by broth microdilution method; conditions: Mycolicibacterium wolinskyi, 72 h; summary of the method: as §1
[8] = tested on: Mycolicibacterium peregrinum; test: Antibacterial activity against nonpigmented rapidly growing Mycobacterium peregrinum after 3 days by broth microdilution method; conditions: 72 h; summary of the method: as §1
[9] = tested on: Mycobacterium alvei; test: Antibacterial activity against nonpigmented rapidly growing Mycobacterium alvei after 3 days by broth microdilution method; conditions: Mycolicibacterium alvei, 72 h; summary of the method: as §1
[10] = tested on: Mycobacteroides abscessus; test: Antibacterial activity against nonpigmented rapidly growing Mycobacterium abscessus after 3 days by broth microdilution method; conditions: 72 h; summary of the method: as §1
[11] = tested on: Mycolicibacterium mageritense; test: Antibacterial activity against nonpigmented rapidly growing Mycobacterium mageritense after 3 days by broth microdilution method; conditions: 72 h; summary of the method: as §1

SMILES | MIC50 [1] [µg/mL] | MIC90 [1] [µg/mL] | MIC [2] [µg/mL] | MIC [3] [µg/mL] | MIC [4] [µg/mL] | MIC50 [5] [µg/mL] | MIC90 [5] [µg/mL] | MIC [6] [µg/mL] | MIC [7] [µg/mL] | MIC50 [8] [µg/mL] | MIC90 [8] [µg/mL] | MIC [9] [µg/mL] | MIC50 [10] [µg/mL] | MIC90 [10] [µg/mL] | MIC [11] [µg/mL]
NC[C@H]1O[C@H](O[C@H]2[C@H](O)[C@@H](O[C@H]3O[C@H](CO)[C@@H](O)[C@H](N)[C@H]3O)[C@H](N)C[C@@H]2N)[C@H](N)C[C@@H]1O [TOBRAMYCIN] | 16 (≈ 34.2 µM) | 32 (≈ 68.4 µM) | 1 (≈ 2.14 µM) | ≤ 0.03 | 1 (≈ 2.14 µM) | 4 (≈ 8.56 µM) | 16 (≈ 34.2 µM) | 0.5 (≈ 1.07 µM) | 8 (≈ 17.1 µM) | 4 (≈ 8.56 µM) | 8 (≈ 17.1 µM) | 4 (≈ 8.56 µM) | 8 (≈ 17.1 µM) | 16 (≈ 34.2 µM) | 8 (≈ 17.1 µM)
C[C@H]1COc2c(N3CCN(C)CC3)c(F)cc3c(=O)c(C(=O)O)cn1c23.C[C@H]1COc2c(N3CCN(C)CC3)c(F)cc3c(=O)c(C(=O)O)cn1c23.O [LEVOFLOXACIN] | 0.06 | 0.25 | 0.06 | ≤ 0.03 | 0.06 | 0.5 | 8 | 0.12 | 0.06 | 0.06 | 0.25 | ≤ 0.03 | 16 | 32 | ≤ 0.03
CC[C@H]1OC(=O)[C@H](C)[C@@H](O[C@H]2C[C@@](C)(OC)[C@@H](O)[C@H](C)O2)[C@H](C)[C@@H](O[C@@H]2O[C@H](C)C[C@H](N(C)C)[C@H]2O)[C@](C)(OC)C[C@@H](C)C(=O)[C@H](C)[C@@H](O)[C@]1(C)O [CLARITHROMYCIN] | 2 (≈ 2.67 µM) | 16 (≈ 21.4 µM) | 0.5 (≈ 0.668 µM) | ≤ 0.03 | ≤ 0.03 | 0.06 (≈ 0.0802 µM) | 4 (≈ 5.35 µM) | ≤ 0.03 | 32 (≈ 42.8 µM) | 0.06 (≈ 0.0802 µM) | 2 (≈ 2.67 µM) | ≤ 0.03 | ≤ 0.03 | 1 (≈ 1.34 µM) | 2 (≈ 2.67 µM)
NCC[C@H](O)C(=O)N[C@@H]1C[C@H](N)[C@@H](O[C@H]2O[C@H](CN)[C@@H](O)[C@H](O)[C@H]2O)[C@H](O)[C@H]1O[C@H]1O[C@H](CO)[C@@H](O)[C@H](N)[C@H]1O [AMIKACIN] | 1 (≈ 1.71 µM) | 2 (≈ 3.42 µM) | 0.25 (≈ 0.427 µM) | ≤ 0.03 | 0.25 (≈ 0.427 µM) | 1 (≈ 1.71 µM) | 16 (≈ 27.3 µM) | 1 (≈ 1.71 µM) | 1 (≈ 1.71 µM) | 0.5 (≈ 0.854 µM) | 1 (≈ 1.71 µM) | ≤ 0.5 | 2 (≈ 3.42 µM) | 8 (≈ 13.7 µM) | 0.5 (≈ 0.854 µM)
C[C@H]1c2cccc(O)c2C(=O)C2=C(O)[C@]3(O)C(=O)C(C(N)=O)=C(O)[C@@H](N(C)C)[C@@H]3[C@@H](O)[C@@H]21.O [DOXYCYCLINE] | 4 | 64 | 8 | ≤ 0.03 | ≤ 0.03 | 8 | 64 | 32 | 0.25 | 8 | 32 | ≤ 0.03 | > 64 | > 64 | ≤ 0.03
CO[C@@]1(NC(=O)Cc2cccs2)C(=O)N2C(C(=O)O)=C(COC(N)=O)CS[C@@H]21 [CEFOXITIN] | – | – | 2 (≈ 4.68 µM) | 1 (≈ 2.34 µM) | 0.5 (≈ 1.17 µM) | – | – | 32 (≈ 74.9 µM) | 1 (≈ 2.34 µM) | – | – | 2 (≈ 4.68 µM) | – | – | 1 (≈ 2.34 µM)
CC[C@H]1OC(=O)[C@H](C)[C@@H](O[C@H]2C[C@@](C)(OC)[C@@H](O)[C@H](C)O2)[C@H](C)[C@@H](O[C@@H]2O[C@H](C)C[C@H](N(C)C)[C@H]2O)[C@](C)(O)C[C@@H](C)CN(C)[C@H](C)[C@@H](O)[C@]1(C)O [AZITHROMYCIN] | 8 (≈ 10.7 µM) | > 64 | 32 (≈ 42.7 µM) | 0.06 (≈ 0.0801 µM) | ≤ 0.03 | 0.5 (≈ 0.668 µM) | 16 (≈ 21.4 µM) | 0.5 (≈ 0.668 µM) | 128 (≈ 171 µM) | 0.5 (≈ 0.668 µM) | 64 (≈ 85.4 µM) | ≤ 0.03 | 0.5 (≈ 0.668 µM) | 2 (≈ 2.67 µM) | 2 (≈ 2.67 µM)
CN(C)c1cc(NC(=O)CNC(C)(C)C)c(O)c2c1C[C@H]1C[C@H]3[C@H](N(C)C)C(O)=C(C(N)=O)C(=O)[C@@]3(O)C(O)=C1C2=O [TIGECYCLINE] | ≤ 0.03 | 0.25 (≈ 0.427 µM) | 0.06 (≈ 0.102 µM) | ≤ 0.03 | ≤ 0.03 | 0.12 (≈ 0.205 µM) | 0.5 (≈ 0.854 µM) | ≤ 0.03 | 0.12 (≈ 0.205 µM) | 0.06 (≈ 0.102 µM) | 0.06 (≈ 0.102 µM) | ≤ 0.03 | 0.06 (≈ 0.102 µM) | 0.5 (≈ 0.854 µM) | ≤ 0.03
O=C(O)c1cn(C2CC2)c2cc(N3CCNCC3)c(F)cc2c1=O [CIPROFLOXACIN] | ≤ 0.03 | 0.12 (≈ 0.362 µM) | ≤ 0.03 | 0.12 (≈ 0.362 µM) | ≤ 0.03 | 0.12 (≈ 0.362 µM) | 2 (≈ 6.04 µM) | 0.12 (≈ 0.362 µM) | 0.25 (≈ 0.754 µM) | ≤ 0.03 | 0.06 (≈ 0.181 µM) | ≤ 0.03 | 2 (≈ 6.04 µM) | 8 (≈ 24.1 µM) | ≤ 0.03
CC[C@H]1OC(=O)[C@H](C)[C@@H](O[C@H]2C[C@@](C)(OC)[C@@H](O)[C@H](C)O2)[C@H](C)[C@@H](O[C@@H]2O[C@H](C)C[C@H](N(C)C)[C@H]2O)[C@](C)(O)C[C@@H](C)C(=O)[C@H](C)[C@@H](O)[C@]1(C)O [ERYTHROMYCIN] | 64 (≈ 87.2 µM) | > 64 | 8 (≈ 10.9 µM) | 0.12 (≈ 0.164 µM) | ≤ 0.03 | 0.5 (≈ 0.681 µM) | 32 (≈ 43.6 µM) | 2 (≈ 2.73 µM) | 128 (≈ 174 µM) | 1 (≈ 1.36 µM) | 16 (≈ 21.8 µM) | ≤ 0.03 | 1 (≈ 1.36 µM) | 16 (≈ 21.8 µM) | 32 (≈ 43.6 µM)
